The structures appear in SMILES notation. Activity calls are given as the source filed them. No cut-off for these calls is given here.

In experiment [1] the target is Gamma-aminobutyric acid receptor subunit alpha-1/beta-3/gamma-2 (Rattus norvegicus) (UniProt P18508+P62813+P63079). The experiment in a line: Displacement of [3H]EBOB from rat GABA-A receptor alpha1beta3gamma2 expressed in HEK293 cell membranes at 10 uM after 90 mins by liquid scintillation counting analysis relative to control. The method, boiled down: (§1)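 Crude membranes from HEK 293 cells transiently Ca-phosphate-transfected with rat subunit cDNAs, harvested at 48 h. Membranes (150-200 µg protein) incubated with 3 nM [3H]EBOB in 50 mM Tris/citrate pH 7.3 plus 0.2 M NaCl. Compound up to 10 µM, final DMSO 0.1%, no GABA, 90 min at 21 °C. Bound radioligand collected by GF/C filtration and counted by scintillation.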
(In general: In a radioligand displacement assay an active substance lowers the binding of a labelled ligand.)

The target of experiment [2] is Gamma-aminobutyric acid receptor subunit alpha-4/beta-3 (Rattus norvegicus, UniProt P28471+P63079). Description: Displacement of [3H]EBOB from rat GABA-A receptor alpha4beta3 expressed in HEK293 cell membranes after 90 mins by liquid scintillation counting analysis. The procedure, abridged: as §1
Chain of Gamma-aminobutyric acid receptor subunit alpha-4/beta-3 (P28471 whole entry): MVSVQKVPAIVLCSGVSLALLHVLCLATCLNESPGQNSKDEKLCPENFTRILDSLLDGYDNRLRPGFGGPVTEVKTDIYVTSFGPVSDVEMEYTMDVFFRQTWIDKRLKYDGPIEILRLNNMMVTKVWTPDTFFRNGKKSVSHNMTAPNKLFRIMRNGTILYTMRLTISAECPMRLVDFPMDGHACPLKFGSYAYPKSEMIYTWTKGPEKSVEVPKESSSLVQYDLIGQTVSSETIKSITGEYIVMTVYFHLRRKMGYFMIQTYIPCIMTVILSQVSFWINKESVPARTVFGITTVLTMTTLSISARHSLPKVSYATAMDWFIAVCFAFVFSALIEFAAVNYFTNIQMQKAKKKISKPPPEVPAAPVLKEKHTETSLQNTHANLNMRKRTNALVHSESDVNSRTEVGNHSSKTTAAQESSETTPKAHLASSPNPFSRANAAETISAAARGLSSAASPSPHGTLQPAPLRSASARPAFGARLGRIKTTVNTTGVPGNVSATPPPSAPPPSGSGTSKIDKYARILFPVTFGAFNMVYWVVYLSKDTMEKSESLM
Chain of Gamma-aminobutyric acid receptor subunit alpha-4/beta-3 (P63079 whole entry): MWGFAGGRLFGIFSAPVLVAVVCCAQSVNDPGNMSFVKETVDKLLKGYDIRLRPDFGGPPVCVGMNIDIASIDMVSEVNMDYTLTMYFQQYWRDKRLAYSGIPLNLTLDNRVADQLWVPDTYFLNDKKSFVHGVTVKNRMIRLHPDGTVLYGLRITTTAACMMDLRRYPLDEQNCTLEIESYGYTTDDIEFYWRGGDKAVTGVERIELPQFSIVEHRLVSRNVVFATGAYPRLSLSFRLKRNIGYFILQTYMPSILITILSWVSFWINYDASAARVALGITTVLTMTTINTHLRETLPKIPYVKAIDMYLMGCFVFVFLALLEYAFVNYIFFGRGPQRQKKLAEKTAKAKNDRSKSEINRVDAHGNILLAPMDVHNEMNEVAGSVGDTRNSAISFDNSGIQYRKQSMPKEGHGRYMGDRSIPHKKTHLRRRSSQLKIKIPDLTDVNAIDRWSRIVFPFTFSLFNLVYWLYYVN
In experiment [3] the target is T1, Gamma-aminobutyric acid receptor subunit alpha-6/beta-3 (Rattus norvegicus) (UniProt P30191+P63079). The experiment in a line: Modulation of rat […] GABA-A receptor alpha6beta3 expressed in HEK293 cells up to 10 uM in presence of GABA by patch-clamp assay relative to control. It counts as cell-based. The procedure, abridged:
(§2)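 Rat GABA-A subunits were transiently co-transfected with eGFP into HEK293 cells on coverslips. Fluorescent cells were recorded by whole-cell patch clamp 48 h later; bath pH 7.4, KCl/KOH pipette pH 7.2. Compound was applied at increasing concentrations up to 10 µM with the receptor-specific GABA EC20. Peak currents were fitted logistically for EC50, Hill and % modulation, as mean ± S.E.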

The target in experiment [4] is Gamma-aminobutyric acid receptor subunit alpha-4/beta-3/gamma-2 (Rattus norvegicus) (UniProt P18508+P28471+P63079). The experiment in a line: Modulation of rat eGFP-fused GABA-A receptor alpha4beta3gamma2 expressed in HEK293 cells at <=1 uM in presence of GABA by patch-clamp assay relative to control. It counts as cell-based.
In experiment [5] the target is Gamma-aminobutyric acid receptor subunit alpha-1/beta-3/delta (Rattus norvegicus) (UniProt P18506+P62813+P63079). The experiment in a line: Displacement of [3H]EBOB from rat GABA-A receptor alpha1beta3delta expressed in HEK293 cell membranes at 10 uM after 90 mins by liquid scintillation counting analysis relative to control. The procedure, abridged:
as §1

The species entered for experiment [6] is Rattus norvegicus. The experiment in a line: Selectivity ratio of IC50 for rat GABA-A receptor alpha6beta3gamma2 expressed in HEK293 cells to IC50 for rat GABA-A receptor alpha6beta3delta expressed in HEK293 cells. It is filed as cell-based.
The target of experiment [7] is Gamma-aminobutyric acid receptor subunit alpha-6/beta-3/gamma-2 (Rattus norvegicus, UniProt P18508+P30191+P63079). Description: (§3) Displacement of [3H]EBOB from rat GABA-A receptor alpha6beta3gamma2 expressed in HEK293 cell membranes after 90 mins in presence of GABA by liquid scintillation counting analysis.
Chain of Gamma-aminobutyric acid receptor subunit alpha-6/beta-3/gamma-2 (P18508 whole entry): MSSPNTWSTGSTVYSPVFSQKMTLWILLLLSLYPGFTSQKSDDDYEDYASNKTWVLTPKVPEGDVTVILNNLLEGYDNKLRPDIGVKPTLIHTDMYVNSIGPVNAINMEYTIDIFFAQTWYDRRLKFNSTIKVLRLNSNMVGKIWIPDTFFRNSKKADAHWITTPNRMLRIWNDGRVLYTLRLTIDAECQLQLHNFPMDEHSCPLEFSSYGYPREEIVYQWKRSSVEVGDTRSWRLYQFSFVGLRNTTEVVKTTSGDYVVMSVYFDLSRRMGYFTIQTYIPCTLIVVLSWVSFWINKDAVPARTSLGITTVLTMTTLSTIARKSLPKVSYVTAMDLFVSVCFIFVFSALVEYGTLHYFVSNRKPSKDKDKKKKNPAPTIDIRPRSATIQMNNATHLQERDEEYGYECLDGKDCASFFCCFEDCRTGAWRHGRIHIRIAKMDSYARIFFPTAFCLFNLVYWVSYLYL
Chain of Gamma-aminobutyric acid receptor subunit alpha-6/beta-3/gamma-2 (P30191 whole entry): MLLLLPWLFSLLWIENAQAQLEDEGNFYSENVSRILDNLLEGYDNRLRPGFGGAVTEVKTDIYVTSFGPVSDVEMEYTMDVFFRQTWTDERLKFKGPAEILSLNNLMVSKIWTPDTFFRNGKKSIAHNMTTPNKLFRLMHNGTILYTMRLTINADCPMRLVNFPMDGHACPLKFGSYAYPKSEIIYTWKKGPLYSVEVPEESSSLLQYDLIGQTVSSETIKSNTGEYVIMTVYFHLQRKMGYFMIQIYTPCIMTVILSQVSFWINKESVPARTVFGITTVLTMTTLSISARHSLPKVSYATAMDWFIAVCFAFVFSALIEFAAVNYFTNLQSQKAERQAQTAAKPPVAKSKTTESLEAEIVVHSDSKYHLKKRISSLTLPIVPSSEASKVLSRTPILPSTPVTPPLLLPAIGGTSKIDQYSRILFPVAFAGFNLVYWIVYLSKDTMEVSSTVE
Chain of Gamma-aminobutyric acid receptor subunit alpha-6/beta-3/gamma-2 (P63079 whole entry): as the sequence (P63079 whole entry) above
Experiment [8] deals with T2, Gamma-aminobutyric acid receptor subunit alpha-6/beta-3/gamma-2 (Rattus norvegicus) (UniProt P18508+P30191+P63079). The experiment is described as §3.
In experiment [9] the target is Gamma-aminobutyric acid receptor subunit alpha-1/beta-3 (Rattus norvegicus, UniProt P62813+P63079). The experiment in a line: Modulation of rat […] GABA-A receptor alpha1beta3 expressed in HEK293 cells in presence of GABA by patch-clamp assay. It is filed as cell-based. The procedure, abridged:
(§4)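 Whole-cell patch clamp on eGFP-co-transfected HEK 293 cells expressing rat subunits, recorded 48 h post-transfection. KCl/KOH-based pipette solution, pH 7.2. Rising compound concentrations up to 10 µM co-applied with the receptor-specific GABA EC20. Peak currents fitted to a logistic function giving EC50, Hill coefficient and % modulation, mean ± S.E. of n experiments.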
For orientation: Patch clamp records ionic current or voltage across a cell membrane.

In experiment [10] the target is Gamma-aminobutyric acid receptor subunit alpha-4/beta-3 (Rattus norvegicus) (UniProt P28471+P63079). The experiment in a line: Agonist activity at rat […] GABA-A receptor alpha4beta3 expressed in HEK293 cells assessed as ratio of I0 to GABA Imax at 10 uM in absence of GABA by patch-clamp assay. It counts as cell-based. The procedure, abridged:
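Whole-cell patch clamp on single fluorescent HEK 293 cells 48 h after transient co-transfection with rat subunit cDNAs plus eGFP. Extracellular solution 135 mM NaCl, 5.3 mM KCl, 2 mM CaCl2, 2 mM MgSO4, 10 mM HEPES pH 7.4, perfused 3 mL/min. Compound at 10 µM without GABA. Current expressed relative to 1 mM GABA at the same receptor (I0/Imax GABA), mean ± S.D. of n experiments.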

The species named for experiment [11] is Rattus norvegicus. Description: Selectivity ratio of IC50 for rat GABA-A receptor alpha4beta3gamma2 expressed in HEK293 cells to IC50 for rat GABA-A receptor alpha4beta3delta expressed in HEK293 cells. It counts as cell-based.
The target in experiment [12] is T3, Gamma-aminobutyric acid receptor subunit alpha-4/beta-3/delta (Rattus norvegicus, UniProt P18506+P28471+P63079). The experiment in a line: Displacement of [3H]EBOB from rat GABA-A receptor alpha4beta3delta expressed in HEK293 cell membranes after 90 mins by liquid scintillation counting analysis. The procedure, abridged:
as §1

Experiment [13] concerns the target T2, Gamma-aminobutyric acid receptor subunit alpha-6/beta-3/gamma-2 (Rattus norvegicus). Description: Modulation of rat […] GABA-A receptor alpha6beta3gamma2 expressed in HEK293 cells up to 10 uM in presence of GABA by patch-clamp assay relative to control. It counts as cell-based. The procedure, abridged: as §2
Experiment [14] addresses Gamma-aminobutyric acid receptor subunit alpha-1/beta-3 (Rattus norvegicus) (UniProt P62813+P63079). Description: Modulation of rat […] GABA-A receptor alpha1beta3 expressed in HEK293 cells up to 10 uM in presence of GABA by patch-clamp assay relative to control. It is filed as cell-based. The procedure, abridged:
as §4

Experiment [15] addresses T3, Gamma-aminobutyric acid receptor subunit alpha-4/beta-3/delta. The experiment in a line: Modulation of rat […] GABA-A receptor alpha4beta3delta expressed in HEK293 cells in presence of GABA by patch-clamp assay. It counts as cell-based. The procedure, abridged:
as §2

Experiment [16] has as its target Gamma-aminobutyric acid receptor subunit alpha-1/beta-3/gamma-2 (Rattus norvegicus, UniProt P18508+P62813+P63079). Description: Modulation of rat […] GABA-A receptor alpha1beta3gamma2 expressed in HEK293 cells in presence of GABA by patch-clamp assay. It is filed as cell-based. The procedure, abridged: as §2
For experiment [17], the species on record is Rattus norvegicus. The experiment in a line: Selectivity ratio of IC50 for rat GABA-A receptor alpha6beta2 expressed in HEK293 cells to IC50 for rat GABA-A receptor alpha6beta2delta expressed in HEK293 cells. It counts as cell-based.
Experiment [18] concerns the target Gamma-aminobutyric acid receptor subunit alpha-6/beta-2 (Rattus norvegicus, UniProt P30191+P63138). The experiment in a line: Displacement of [3H]EBOB from rat GABA-A receptor alpha6beta2 expressed in HEK293 cell membranes after 90 mins by liquid scintillation counting analysis. The procedure, abridged: as §1
Experiment [19] has as its target T1, Gamma-aminobutyric acid receptor subunit alpha-6/beta-3 (Rattus norvegicus). Description: (§5) Displacement of [3H]EBOB from rat GABA-A receptor alpha6beta3 expressed in HEK293 cell membranes after 90 mins in presence of GABA by liquid scintillation counting analysis.
For experiment [20], the target named is Gamma-aminobutyric acid receptor subunit alpha-6/beta-3 (Rattus norvegicus, UniProt P30191+P63079). Described as §5.
Chain of Gamma-aminobutyric acid receptor subunit alpha-6/beta-3 (P30191 whole entry): as the sequence (P30191 whole entry) above
Chain of Gamma-aminobutyric acid receptor subunit alpha-6/beta-3 (P63079 whole entry): as the sequence (P63079 whole entry) above

T3 sequence (P18506 whole entry): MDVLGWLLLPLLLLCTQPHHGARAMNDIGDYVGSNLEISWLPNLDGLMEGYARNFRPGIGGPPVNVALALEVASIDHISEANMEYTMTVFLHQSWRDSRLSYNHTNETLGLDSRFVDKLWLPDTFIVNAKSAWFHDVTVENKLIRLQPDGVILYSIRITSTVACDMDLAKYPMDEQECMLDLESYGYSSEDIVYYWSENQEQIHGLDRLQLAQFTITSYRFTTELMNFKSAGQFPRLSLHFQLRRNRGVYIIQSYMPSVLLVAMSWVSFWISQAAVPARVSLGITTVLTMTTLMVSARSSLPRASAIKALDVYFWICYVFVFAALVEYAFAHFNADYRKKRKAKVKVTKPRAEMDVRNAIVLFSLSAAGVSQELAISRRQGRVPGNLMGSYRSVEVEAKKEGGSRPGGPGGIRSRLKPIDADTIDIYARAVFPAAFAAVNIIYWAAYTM
T3 sequence (P28471 whole entry): as the sequence (P28471 whole entry) above
T3 sequence (P63079 whole entry): as the sequence (P63079 whole entry) above
Chain of Gamma-aminobutyric acid receptor subunit alpha-1/beta-3 (P62813 whole entry): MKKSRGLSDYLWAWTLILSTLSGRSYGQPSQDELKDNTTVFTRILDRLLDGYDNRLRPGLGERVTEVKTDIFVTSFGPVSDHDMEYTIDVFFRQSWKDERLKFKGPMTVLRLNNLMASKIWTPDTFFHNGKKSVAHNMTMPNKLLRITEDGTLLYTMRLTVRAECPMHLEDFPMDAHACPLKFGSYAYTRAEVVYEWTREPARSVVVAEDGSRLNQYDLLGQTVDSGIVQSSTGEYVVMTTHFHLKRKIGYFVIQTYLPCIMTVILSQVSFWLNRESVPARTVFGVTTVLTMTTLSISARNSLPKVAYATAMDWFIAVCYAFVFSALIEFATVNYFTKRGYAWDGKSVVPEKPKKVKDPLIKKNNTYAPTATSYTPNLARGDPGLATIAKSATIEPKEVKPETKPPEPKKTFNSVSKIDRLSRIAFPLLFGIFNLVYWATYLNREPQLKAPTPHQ
Chain of Gamma-aminobutyric acid receptor subunit alpha-1/beta-3 (P63079 whole entry): as the sequence (P63079 whole entry) above
Chain of Gamma-aminobutyric acid receptor subunit alpha-1/beta-3/gamma-2 (P18508 whole entry): as the sequence (P18508 whole entry) above
Chain of Gamma-aminobutyric acid receptor subunit alpha-1/beta-3/gamma-2 (P62813 whole entry): as the sequence (P62813 whole entry) above
Chain of Gamma-aminobutyric acid receptor subunit alpha-1/beta-3/gamma-2 (P63079 whole entry): as the sequence (P63079 whole entry) above
Chain of Gamma-aminobutyric acid receptor subunit alpha-6/beta-2 (P30191 whole entry): as the sequence (P30191 whole entry) above
Chain of Gamma-aminobutyric acid receptor subunit alpha-6/beta-2 (P63138 whole entry): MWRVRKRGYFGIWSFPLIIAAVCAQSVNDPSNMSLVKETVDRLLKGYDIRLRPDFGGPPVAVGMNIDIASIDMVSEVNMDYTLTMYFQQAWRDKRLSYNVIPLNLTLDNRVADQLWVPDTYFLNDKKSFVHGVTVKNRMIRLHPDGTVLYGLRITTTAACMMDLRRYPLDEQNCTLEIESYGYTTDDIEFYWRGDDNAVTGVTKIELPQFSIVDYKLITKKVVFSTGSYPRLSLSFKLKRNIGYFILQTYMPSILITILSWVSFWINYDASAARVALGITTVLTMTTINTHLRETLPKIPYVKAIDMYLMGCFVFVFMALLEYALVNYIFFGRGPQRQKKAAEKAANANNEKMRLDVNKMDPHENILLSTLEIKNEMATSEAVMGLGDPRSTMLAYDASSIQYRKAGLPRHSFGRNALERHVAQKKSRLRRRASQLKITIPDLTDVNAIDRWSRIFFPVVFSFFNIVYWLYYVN

Take `O=C(Nc1c(-c2cccs2)nc2c(Br)cc(Br)cn12)c1ccc(Cl)cc1`: the Imax stood at 13% in [1], 18% in [5], 93% in [8] and 96% in experiment [19]. For the same compound, the IC50 – broadly, the concentration at which inhibition is half-maximal – amounted to 1860 nM in [2]; 1090 nM in [7]; 510 nM in experiment [12]; 630 nM in experiment [18]; 960 nM in experiment [20]. Further, the results for the Activity in [3], in experiment [13] and in [14] were 1140%, 157% and 35%, respectively. Further, the outcome in [4] was inactive. In addition, the Ratio IC50 came out at 3 in the experiment listed under Rattus norvegicus [6], 7 in the experiment filed under Rattus norvegicus [11] and 4 in the experiment listed under Rattus norvegicus [17]. The results for the EC50 in experiment [9], in [15] and in experiment [16] were 100 nM, 150 nM and 2010 nM, respectively. The Ratio in [10] was determined as 0.124.

(Values after ChEMBL document CHEMBL4190374, “Structure-Function Evaluation of Imidazopyridine Derivatives Selective for δ-Subunit-Containing γ-Aminobutyric Acid Type A (GABAA) Receptors” (J Med Chem, 2018).)
